From ChEMBL document CHEMBL2311393 (Bioorg Med Chem Lett, 2013)
The source made the active and inactive calls. No cut-off for these calls is given here.

Assays:
SK-BR-3 = assay: Antiproliferative activity against human SKBR3 cells; type: functional, cell-based
Method in brief: (§1)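 Growth inhibition in SKBr3 (ER-negative, Her2-overexpressing) and MCF-7 (ER-positive) breast cancer cells, run per an earlier published protocol. Values are mean ± standard deviation of at least two separate experiments, each in triplicate.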

MCF7 [1] = assay: Antiproliferative activity against human MCF7 cells; type: functional, cell-based; method in brief: as §1
MCF7 [2] = assay: Effect on Hsp90 protein level in human MCF7 cells at 0.1 to 2.5 uM after 24 hrs by Western blot analysis; type: functional, cell-based
Method in brief: (§2)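 MCF-7 cells were treated with the compound across a concentration series. Cell lysates were then probed by western blot for the Hsp90 client proteins Raf and Akt, for Hsp90 itself, and for actin as a non-Hsp90-dependent control protein.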

[3] = molecular target: T1, Heat shock protein HSP90 (Homo sapiens) (UniProt P07900+P08238); assay: Inhibition of Hsp90 in human MCF7 cells assessed as degradation of client protein Raf after 24 hrs by Western blot analysis; type: cell-based; method in brief: as §2
[4] = molecular target: T1, Heat shock protein HSP90 (Homo sapiens); assay: Inhibition of Hsp90 in human MCF7 cells assessed as degradation of client protein Akt after 24 hrs by Western blot analysis; type: cell-based; method in brief: as §2

| SMILES | IC50 (SK-BR-3) [nM] | IC50 (MCF7 [1]) [nM] | inhibition [3] | inhibition [4] | Activity (MCF7 [2]) |
| --- | --- | --- | --- | --- | --- |
| CC(C)=CCc1cc(C(=O)Nc2cc3ccc(OCCCNc4ccccc4)c(C)c3oc2=O)ccc1O | > 50000 | > 50000 |  |  |  |
| CCN(CC)CCCOc1ccc2cc(NC(=O)c3ccc(O)c(CC=C(C)C)c3)c(=O)oc2c1C | 4900 | 6390 |  |  |  |
| CC(C)=CCc1cc(C(=O)Nc2cc3ccc(OCC4CCCN(C)C4)c(C)c3oc2=O)ccc1O (stereo not given) | 1300 | 2640 |  |  |  |
| CC(=O)Oc1ccc(C(=O)Nc2cc3ccc(OCC4CCN(C)C4)c(C)c3oc2=O)cc1CC=C(C)C (stereo not given) | 880 | 1880 |  |  |  |
| CC(C)=CCc1cc(C(=O)Nc2cc3ccc(OCCCNC(C)(C)c4ccccc4)c(C)c3oc2=O)ccc1O | 960 | 1070 |  |  |  |
| CC(C)=CCc1cc(C(=O)Nc2cc3ccc(OCCCN(C)C4CCCCC4)c(C)c3oc2=O)ccc1O | 970 | 1080 |  |  |  |
| CC(C)=CCc1cc(C(=O)Nc2cc3ccc(OCCCN(C(C)C)C(C)C)c(C)c3oc2=O)ccc1O | 1600 | 1310 |  |  |  |
| CC(C)=CCc1cc(C(=O)Nc2cc3ccc(OCCCN[C@H](C)c4ccccc4)c(C)c3oc2=O)ccc1O | 1000 | 1450 |  |  |  |
| CC(C)=CCc1cc(C(=O)Nc2cc3ccc(OCCCN(C)Cc4ccccc4)c(C)c3oc2=O)ccc1O | 10700 | 11500 |  |  |  |
| CCCNCCCOc1ccc2cc(NC(=O)c3ccc(O)c(CC=C(C)C)c3)c(=O)oc2c1C | 990 | 980 |  |  |  |
| CC(C)=CCc1cc(C(=O)Nc2cc3ccc(OCCCN(C)C(C)(C)C)c(C)c3oc2=O)ccc1O | 880 | 1140 |  |  |  |
| CC(C)=CCc1cc(C(=O)Nc2cc3ccc(OCCCN4CCCCC4)c(C)c3oc2=O)ccc1O | > 50000 | > 50000 |  |  |  |
| CC(C)=CCc1cc(C(=O)Nc2cc3ccc(OCCCNCC(C)C)c(C)c3oc2=O)ccc1O | 1030 | 1320 |  |  |  |
| CC(C)=CCc1cc(C(=O)Nc2cc3ccc(OCCCN4CCN(C)CC4)c(C)c3oc2=O)ccc1O | 1010 | 1200 |  |  |  |
| CC(C)=CCc1cc(C(=O)Nc2cc3ccc(OCCCNCC(N)=O)c(C)c3oc2=O)ccc1O | 2290 | 1460 |  |  |  |
| CC(C)=CCc1cc(C(=O)Nc2cc3ccc(OCC4CCN(C)C4)c(C)c3oc2=O)ccc1O (stereo not given) | 920 | 1550 |  |  |  |
| CCCN(CCC)CCCOc1ccc2cc(NC(=O)c3ccc(O)c(CC=C(C)C)c3)c(=O)oc2c1C | > 50000 | > 50000 |  |  |  |
| CC(C)=CCc1cc(C(=O)Nc2cc3ccc(OCCCN4CCOCC4)c(C)c3oc2=O)ccc1O | > 50000 | > 50000 |  |  |  |
| CO[C@@H]1[C@@H](O)[C@@H](O)[C@H](Oc2ccc3cc(NC(=O)c4ccc(O)c(CC=C(C)C)c4)c(=O)oc3c2C)OC1(C)C | 10000 |  |  |  |  |
| CC(C)=CCc1cc(C(=O)Nc2cc3ccc(OCCCNCC(=O)O)c(C)c3oc2=O)ccc1O | 7570 | 18100 |  |  |  |
| CC(C)=CCc1cc(C(=O)Nc2cc3ccc(OCCCN(C)c4ccccc4)c(C)c3oc2=O)ccc1O | > 50000 | > 50000 |  |  |  |
| COC(=O)CNCCCOc1ccc2cc(NC(=O)c3ccc(O)c(CC=C(C)C)c3)c(=O)oc2c1C | 1060 | 2820 |  |  |  |
| CC(C)=CCc1cc(C(=O)Nc2cc3ccc(OCCCN4CCNCC4)c(C)c3oc2=O)ccc1O | 820 | 930 |  |  |  |

Now those with a lower IC50 (SK-BR-3), led by results:

| IC50 (SK-BR-3) [nM] | IC50 (MCF7 [1]) [nM] | inhibition [3] | inhibition [4] | SMILES | Activity (MCF7 [2]) |
| --- | --- | --- | --- | --- | --- |
| 730 | 2190 |  |  | CCN(C)CCCOc1ccc2cc(NC(=O)c3ccc(O)c(CC=C(C)C)c3)c(=O)oc2c1C |  |
| 620 | 820 |  |  | CC(=O)Oc1ccc(C(=O)Nc2cc3ccc(OCC4CCCNC4)c(C)c3oc2=O)cc1CC=C(C)C (stereo not given) |  |
| 660 | 950 |  |  | CC(C)=CCc1cc(C(=O)Nc2cc3ccc(OCCCNC(C)(C)C)c(C)c3oc2=O)ccc1O |  |
| 720 | 980 |  |  | CCNCCCOc1ccc2cc(NC(=O)c3ccc(O)c(CC=C(C)C)c3)c(=O)oc2c1C |  |
| 470 | 910 |  |  | CC(C)=CCc1cc(C(=O)Nc2cc3ccc(OCCCNCc4ccccc4)c(C)c3oc2=O)ccc1O |  |
| 740 | 1650 |  |  | CC(=O)Oc1ccc(C(=O)Nc2cc3ccc(OCC4CCCN(C)C4)c(C)c3oc2=O)cc1CC=C(C)C (stereo not given) |  |
| 660 | 1070 |  |  | CC(C)=CCc1cc(C(=O)Nc2cc3ccc(OCCCNC4CCCCC4)c(C)c3oc2=O)ccc1O |  |
| 600 | 790 |  |  | CC(C)=CCc1cc(C(=O)Nc2cc3ccc(OCC4CCCNC4)c(C)c3oc2=O)ccc1O (stereo not given) |  |
| 640 | 710 |  |  | CC(C)=CCc1cc(C(=O)Nc2cc3ccc(OCCC4CCCCN4)c(C)c3oc2=O)ccc1O (stereo not given) |  |
| 310 | 320 | Dose-dependent effect | Dose-dependent effect | CC(C)=CCc1cc(C(=O)Nc2cc3ccc(OCCCNC45CC6CC(CC(C6)C4)C5)c(C)c3oc2=O)ccc1O | inactive |
| 720 | 990 |  |  | CC(C)=CCc1cc(C(=O)Nc2cc3ccc(OCCCN4CCCC4)c(C)c3oc2=O)ccc1O |  |
| 570 | 1050 |  |  | CC(C)=CCc1cc(C(=O)Nc2cc3ccc(OCCCN(C)C(C)C)c(C)c3oc2=O)ccc1O |  |
| 750 | 740 |  |  | CC(C)=CCc1cc(C(=O)Nc2cc3ccc(OCCCNC(C)C)c(C)c3oc2=O)ccc1O |  |
| 640 | 710 |  |  | CC(=O)Oc1ccc(C(=O)Nc2cc3ccc(OCCC4CCCCN4)c(C)c3oc2=O)cc1CC=C(C)C (stereo not given) |  |
| 610 | 1560 |  |  | CC(C)=CCc1cc(C(=O)Nc2cc3ccc(OCCCNCCO)c(C)c3oc2=O)ccc1O |  |
| 770 | 1030 |  |  | CC(C)=CCc1cc(C(=O)Nc2cc3ccc(OCCCN[C@@H]4C[C@H]5CC[C@@H]4C5)c(C)c3oc2=O)ccc1O |  |
